ABCB1 block: inhibitors of human ABCB1 transporter, ABCG2 counter-screen; P08183; CCRF-Adr cells, JC-1 efflux, flow cytometry; inhibition, % at 6.6 µM; 0.067% of 190,000 active; AID 1326; in the data active means inhibition above about 40%;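 further: higher value means more JC-1 retained so stronger ABCB1 efflux block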
RAM network inh: inhibitors of the yeast RAM network; S. cerevisiae dse1pr::URA3 reporter, 5-FOA growth OD615, 2 d; analog-sensitive cbk1-as2 kinase mutant strain; 1.8% of 190,000 active; inhibition, % at 50 µM; AID 868;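 active means inhibition above a set limit, 3 SD over mean compound inhibition, cut at about 8.4% in these data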;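 further: inhibition rescues growth on 5-FOA so higher OD means more RAM inhibition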
WT yeast gro inh: growth inhibition of WT yeast, mitochondrial fusion screen. mitochondrial fusion phenotypic screen, WT strain. inhibition, % at 10 µM. 2.1% of 190,000 active; in the data active means inhibition above about 58%; tested in S. cerevisiae
L major viab: Leishmania major promastigote growth inhibition; 9% of 200,000 active; inhibition, % at 10 µM; Leishmania major promastigotes, resazurin fluorescence viability; in the data active means inhibition above about 50%;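 further: promastigotes grown with compound for 44 hours at 28 °C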
ABCG2 block: blocks JC-1 efflux by human ABCG2 transporter; inhibition, % at 6.6 µM; Q9UNQ0; 0.1% of 190,000 active; AID 1325; IgMXP3 cells, flow cytometry;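 active means inhibition above 80%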
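Test system: IgMXP3 (ABCG2) plus far-red-tagged CCRF-Adr (ABCB1) cells / Amount: 3 million cells/mL in well / Reagent: JC-1 transporter substrate / Timing: 10 min compound exposure, 25 °C / Signal: flow cytometry, 530 nm JC-1 signal / Read-out: percent efflux inhibition, scaled nicardipine 100% to DMSO 0% / Benchmarks: nicardipine as high control, DMSO as low control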
Large screens that a line does not name were inactive. A selection: hits, their analogues and other compounds. The true share with any hit is near 12%.

CSc1ccc(S(=O)(=O)NCCCOC(C)C)cc1	none
COc1ccc(C(c2nnnn2Cc2ccc(F)cc2)N2CCN(c3ccccc3)CC2)cc1 (centres undefined)	L major viab 74.2
Cc1cc(C(=O)CCl)c(C)n1-c1cccc([N+](=O)[O-])c1	L major viab 101
COC(C(=O)Nc1ccc(S(=O)(=O)Nc2cccc3ccccc23)cc1)c1ccccc1 (centres undefined)	none
CCn1c(=O)c(C(=O)NNS(=O)(=O)c2ccc(Br)cc2)c(O)c2ccccc21	none
CN(CCOC(=O)/C=C/c1ccco1)Cc1ccccc1	none
CCc1ccc(S(=O)(=O)Nc2cc(SCC(=O)O)c(O)c3ccccc23)cc1	L major viab 98.6
Cn1c(CN2CCCCC2)nc2cc(NC(=O)c3ccccc3)ccc21	none
COc1ccc(C(=O)Nc2nc3ccccc3[nH]2)cc1OC	L major viab 65
COC(=O)c1sc(S(=O)(=O)Nc2ccc(Br)cc2)c(C(=O)OC)c1C	RAM network inh 8.7
Cc1ccc(CNc2ccc(O)cc2)cc1	L major viab 99
Cc1ccc(S(=O)(=O)n2c([N+](=O)[O-])cnc2C)c(C)c1C	none
NC(=O)c1ccc(NC(=O)COC(=O)/C=C/c2cn(-c3ccccc3)nc2-c2cccnc2)cc1	L major viab 50.6
COc1ccc(Cn2nnnc2C(C(C)C)N2CCc3ccccc32)cc1 (centres undefined)	RAM network inh 11.3
COC(=O)C(CC(C)C)NC(=O)c1cccs1 (centres undefined)	none
O=S1(=O)Cc2cc3ccccc3cc2C1	none
O=C(CSCc1ccccc1)Nc1ccc(S(=O)(=O)N2CCOCC2)cc1	none
Cc1cc(SCC(=O)OCC(=O)NCc2ccc3c(c2)OCO3)c(C)cc1Br	RAM network inh 11
Cc1cc(C)c(C#N)c(SCC(=O)C(C)(C)C)n1	L major viab 76.8
CN(C)C(CNC(=O)c1cccc(OC(F)F)c1)c1ccco1 (centres undefined)	L major viab 59
CCc1sc(NC(=O)CN2CCOCC2)nc1-c1ccccc1	none
COc1ccc(OC)c(C2=NOC(C(=O)NCc3cccs3)C2)c1 (centres undefined)	none
Cc1cccc(NC(=O)/C(=C\c2ccc([N+](=O)[O-])o2)NC(=O)c2ccc(Cl)cc2)c1	none
Nc1cc(=O)nc(SCC(=O)Nc2cccc3ccccc23)n1CCc1ccccc1	none
CC(=O)c1cccc(NS(=O)(=O)c2ccc(N/C=C/C(=O)c3ccc(F)cc3)cc2)c1	RAM network inh 9.6
O=C(Nc1ccc(Nc2ccccc2)cc1)C(Cl)(Cl)Cl	L major viab 78
Cc1ccc(-c2nc3ccc([N+](=O)[O-])cc3[nH]2)cc1	none
COc1ccc(Nc2nc(-c3c[nH]c4ccccc34)cs2)cc1	L major viab 85.2
COC(=O)c1ccccc1NC(=S)N1CCC(N2CCCCC2)CC1	L major viab 73
COc1cccc(OCCCN2CCN(S(=O)(=O)c3ccc(NC(C)=O)cc3)CC2)c1	L major viab 68
Cc1ccc(C(=O)CN2/C(=C(\O)c3ccccc3)C(=O)c3ccccc3S2(=O)=O)c(C)c1	L major viab 82
CC(Oc1ccc(Cl)cc1Cl)C(=O)NCCCCc1ccccc1 (centres undefined)	WT yeast gro inh 61
CC(=O)Oc1ccc2c(C)cc(=O)oc2c1	none
Cc1ccccc1NC(=S)NCc1ccc2[nH]c3c(c2c1)CCCC3	WT yeast gro inh 78.7
OC(COC1CCCCC1)CN1CCN(c2ccccc2)CC1 (centres undefined)	none
Cc1cc(C)c2c(CN3CCN(Cc4ccc5c(c4)OCO5)CC3)cc(=O)oc2c1	none
CCC(=O)Nc1nc2ccc(NC(C)=O)cc2s1	none
CCOC(=O)CNC(c1ccccc1)c1cc(Br)ccc1NC(=O)OCC (centres undefined)	L major viab 53.9
CCOC(=O)c1ccc(CSc2nnc(N)s2)cc1	none
Clc1ccc(SCCCCN2CCOCC2)cc1	L major viab 96.7
Cn1c(CN2CCCCC2)nc2cc(NS(=O)(=O)c3ccc(Cl)cc3)ccc21	L major viab 66
Cc1ccc(Nc2ncccc2C(=O)NCc2cccs2)c(C)c1	WT yeast gro inh 67, L major viab 96
O=C(Nc1nc(=S)ss1)c1c(F)cccc1F	WT yeast gro inh 79
Cc1ccc(S(=O)(=O)Cc2ccc(C(=O)N3CCN(Cc4ccccc4)CC3)o2)cc1	L major viab 99
COc1ccc2cc(/C=N/NC(=O)c3ccc(CN(c4cccc(Cl)c4Cl)S(C)(=O)=O)cc3)c(Cl)nc2c1	L major viab 80
O=C(c1cccs1)N1N=C(c2ccccc2)CC1c1ccccc1 (centres undefined)	WT yeast gro inh 66.9
Cc1cc(C(=O)COC(=O)CC2Sc3ccccc3NC2=O)c(C)n1-c1ccccc1 (centres undefined)	none
C/C(=C\c1ccc(C)o1)C(=O)c1c(C)cc(C)[nH]c1=O	none
N#C/C(=C\c1c(N2CCCCC2)nc2ccccn2c1=O)C(=O)NCc1ccco1	L major viab 83
CCCc1cc(=O)[nH]c(SCc2cc(Cl)ccc2OC(F)F)n1	none
O=C(CN1CCSCC1)N/N=C/c1ccc(F)c(F)c1	none
COc1ccc2c(=O)c3c(=O)n(Cc4ccco4)c(-c4cc(OC)c(OC)c(OC)c4)nc3oc2c1	L major viab 67
CCOc1ccc(CCNC(=O)c2ccc(CNS(=O)(=O)c3ccccc3)cc2)cc1OCC	L major viab 53
Brc1ccc(OCc2ccccc2)c(CNCc2ccncc2)c1	L major viab 94
CCOc1ccc(NC(=O)CN2CCN(S(=O)(=O)c3ccc(Cl)cc3)CC2)cc1	none
CC(=O)c1c(C)[nH]c(C(=O)OC(C)C(=O)Nc2cc(S(=O)(=O)N3CCCCC3)ccc2Cl)c1C (centres undefined)	none
Cc1ccccc1OCc1n(CC(=O)OC2CC(C)CCC2C(C)C)c2ccccc2[n+]1C (centres undefined)	WT yeast gro inh 62, L major viab 101
CCC(C)N(C)C1CCN(C(=S)Nc2cccc(OC)c2)CC1 (centres undefined)	none
Cc1nnc(NC(=O)Cn2nc(C)c3ccccc3c2=O)s1	none
CN(c1ccccc1)S(=O)(=O)c1cccc(NC(=O)CN2CCc3ccccc3C2)c1	none
Cn1nc(C(=O)Nc2ccc3c(c2)OCCO3)cc1C(=O)O	none
COc1cc(CNCCC2CCOC(C)(C)C2)ccc1O (centres undefined)	L major viab 57
CCOC(=O)c1csc(Nc2nc3ccc(F)cc3s2)n1	L major viab 95

Compound activity deposited in PubChem BioAssay by several laboratories.
